Test results as given in ChEMBL document CHEMBL1142229, “Docosahexaenoic acid alters bilayer elastic properties” (Proc Natl Acad Sci U S A, 2007).
Active and inactive are the calls of the source. The rule behind the calls is not given here.

How the values were obtained:
[1] = Partition coefficient (x10-4) across dioleoylphosphatidylcholine bilayer; format: ADME; conditions: lipid bilayer/electrolyte
Outline: (§1)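 Lipid/electrolyte partition coefficient measured with ADIFAB (0.2 μM) in 1 M NaCl, 10 mM Hepes, pH 7.0 at 25 ± 1°C. Extruded vesicles at ≈100 μM phospholipid; total fatty acid raised stepwise over 3–30 μM, 3–5 min equilibration per step. Emission read at 432 and 505 nm (excitation 386 nm), corrected for cuvette binding. Kp from free vs total FA and Vm/Va; triplicate, averaged over concentrations.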

[2] = Activity at gramicidin channel 13 assessed as increase in single channel current
Outline: (§2)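 Planar bilayers of DC18:1PC (20 mg/ml in n-decane) across a ≈1.6 mm hole in a Teflon partition, in 1 M NaCl, 10 mM Hepes, pH 7.0. Opposite-helix-sense gA analogue pairs, gA(13) and AgA(15). Fatty acid added to both sides from ethanolic stock with NaOH and BHT, stirred 5 min, equilibrated 10 min. Single-channel currents and lifetimes recorded before and after addition. Where stated, cholesterol:DC18:1PC molar ratio 1:1.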

[3] = Activity at gramicidin channel 13 assessed as increase in single channel current at 10 uM; outline: as §2
[4] = Activity at gramicidin channel 13 assessed as increase in single channel current at 10 uM in presence of cholesterol; outline: as §2
[5] = Partition coefficient (x10-4) across dieicosenoyl-phosphatidylcholine bilayer; format: ADME; conditions: lipid bilayer/electrolyte; outline: as §1
[6] = Activity at gramicidin A negative channel 15 assessed as increase in single channel current; outline: as §2
[7] = Effect on gramicidin channel 13 activity; outline: as §2
[8] = Partition coefficient (x10-4) across dioleoylphosphatidylcholine bilayer in presence of cholesterol; format: ADME; conditions: lipid bilayer/electrolyte; outline: as §1

Compound	Partition coefficient [1]	Activity [2]	Activity [3] [%]	Activity [4] [%]	Partition coefficient [5]	Activity [6]	Activity [7]	Partition coefficient [8]
CC/C=C\C/C=C\C/C=C\C/C=C\C/C=C\C/C=C\CCC(=O)O [DOCONEXENT]	20	Active	15	65	20	Active	Active	19
CCCCCCCC/C=C\CCCCCCCC(=O)O [OLEIC ACID]	254	inactive	5	15	246	inactive	inactive	
